Several values for one entry are separate records, joined by “and”; a condition that tells them apart may be missing. Identical values can stand only once. Entries after “also recorded” stand apart in the source; their conditions may differ. Some results are limits rather than exact numbers.

Results on 8 compounds are retold here after publication PMC4207532 (Journal of Medicinal Chemistry, 2014).

Data set [1] in a line: Singlet oxygen yield from 1O2 luminescence at 1270 nm. The conditions noted are these: air-saturated CH3OH; ±SD. Type of data set: physicochemical. The procedure, abridged:
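Air-saturated CH3OH solutions in quartz cuvettes. Excitation by 532 nm second harmonic of a nanosecond-pulsed Nd:YAG laser (20 Hz) for time-resolved 1O2 luminescence decay at 1270 nm. Emission collected at 90° through a 950 nm long-pass filter onto an NIR-detector spectrometer. Steady-state NIR emission spectra used a 532 nm diode-pumped solid-state laser.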

For data set [2], the system named is Colo-26 cells. The experiment in a line: Phototoxicity toward Colo-26 cells with tunable dye laser. The format is cell-based, murine. The conditions noted are these: for Phototoxicity (in words): 0.15 μM, 5.0 J cm^–2 of laser light; for LD50/EC50 (laser, 1.0 J cm^–2): dark LD50 over EC50 with 1.0 J cm^–2 of laser light.
The nature of data set [3]: Steady-state fluorescence in CH3OH. Type of data set: physicochemical. The conditions noted are these: excitation at 532 nm; for Quantum yield for fluorescence ΦFL: 3 as standard, ±SD. The procedure, abridged: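 Steady-state emission spectra recorded in CH3OH on a spectrofluorometer with 532 nm excitation. Quantum yield determined relative to a reference rhodamine dye in CH3OH (ΦFL = 0.93).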

The test system of data set [4] is Colo-26 cells. The experiment in a line: Uptake in Colo-26 cells with and without verapamil by flow cytometry. Type of data set: cell-based, murine. The conditions noted are these: for Uptake relative to the corresponding thioamide derivative: Colo-26 cells, Figure 2; for Increase in uptake in the presence of VER: 0.5 μM dye, 1 h, with vs without 100 μM verapamil, mean fluorescence. The procedure, abridged:
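Colo-26 cells exposed 1 h to 0.5 μM dye with or without 100 μM verapamil, then analysed by flow cytometry with 561 nm excitation and 710 nm emission. Mean cellular fluorescence compared between conditions; error bars SD.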

Data set [5] relates to Colo-26 cells. The experiment in a line: Combination PDT and doxorubicin in Colo-26 cells. Type of data set: cell-based, murine. The conditions noted are these: for Synergy with Dox upon irradiation (in words): 0.15 μM dye, various Dox concentrations, 1.0 J cm^–2 laser light; for Phototoxicity (in words) in the absence of Dox: 0.15 μM, 1.0 J cm^–2 of 613 nm (15b, 17b) or 611 nm (16b, 18b) laser light, relative to dark controls; for Surviving fraction of the combination vs single treatments (in words) / Surviving fraction: 0.15 μM photosensitizer, 1.0 J cm^–2 of 611 nm light; for Surviving fraction of the combination vs single treatments (in words): 0.5 μM Dox; for Surviving fraction: 1.0 μM Dox; for Dox-only concentration giving the same surviving fraction as the combination: combination: 0.15 μM photosensitizer, 0.05 μM Dox, 1.0 J cm^–2 of light. The procedure, abridged: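 Colo-26 cells were seeded at 10 000/well and grown 24 h in RPMI 1640 with 10% FBS. Dye at 0.15 μM (ethanol stock) plus Dox at 0.005–5.0 μM were added together as 10× medium solutions, alongside single-agent wells. After 1 h dark, wells were kept dark or laser-irradiated at λmax (±2 nm), 3.2 mW cm–2, to 1 J cm–2. Fresh medium, 48 h at 37 °C, 5% CO2. SRB assay read at 570 nm; six replicates, ±SD, pairwise […].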

Data set [6] in a line: Absorption spectra in CH3OH. Type of data set: physicochemical.
A short description of data set [7]: Photostability under continuous illumination. The format is physicochemical. The procedure, abridged:
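Dye in 10% CH3OH/pH 7.4 buffer under continuous tungsten-source illumination at 50 mW cm–2. Loss of dye chromophore was followed as a function of delivered fluence and treated as first-order, giving the fluence for half-loss.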

Data set [8] deals with P-gp. Description: P-gp transport and cell association in MDCKII-MDR1 monolayers. Type of data set: in vitro ADME. The conditions noted are these: dog, MDCK-MDR1, with 24 (LSN 335984), 5 μM.
In data set [9] the target is P-gp (Homo sapiens, UniProt P08183). The description is as above. The conditions noted are these: dog, MDCK-MDR1. Type of data set: in vitro ADME.
Data set [10] concerns mitochondria of Colo-26 cells. Description: Colocalization by ImageStream flow cytometry. The format is cell-based, murine. The conditions noted are these: Colo-26 cells incubated with both agents; ±SD. The procedure, abridged: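 Colo-26 cells (5 × 10^5 in 0.5 mL medium) co-incubated 15 min with MitoTracker Green and MitoTracker Red. Cells were then centrifuged, and medium replaced with Hanks PBS. Resuspended cells kept on ice and imaged by ImageStream (480–560 and 642–745 nm channels; MTG excited at 488 nm). Per-cell similarity was a log-transformed Pearson correlation of spatially correlated pixel intensities over the whole cell, averaged over 1300 cells.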
(In general: Flow cytometry measures light scatter and fluorescence of single cells or particles in a stream.)

For data set [11] the following is noted: in CH3OH; cited from earlier work.
Data set [12] relates to P-gp. The conditions noted are these: 5 μM; cited from earlier work.
The test system of data set [13] is isolated P-gp. The conditions noted are these: ref 7−9; cited from earlier work.
The mark [14] stands for this setting: 350–800 nm light at 50 mW cm^–2, 10% CH3OH in pH 7.4 buffer.

Sequence of P-gp (Homo sapiens, UniProt P08183) (P08183 whole entry): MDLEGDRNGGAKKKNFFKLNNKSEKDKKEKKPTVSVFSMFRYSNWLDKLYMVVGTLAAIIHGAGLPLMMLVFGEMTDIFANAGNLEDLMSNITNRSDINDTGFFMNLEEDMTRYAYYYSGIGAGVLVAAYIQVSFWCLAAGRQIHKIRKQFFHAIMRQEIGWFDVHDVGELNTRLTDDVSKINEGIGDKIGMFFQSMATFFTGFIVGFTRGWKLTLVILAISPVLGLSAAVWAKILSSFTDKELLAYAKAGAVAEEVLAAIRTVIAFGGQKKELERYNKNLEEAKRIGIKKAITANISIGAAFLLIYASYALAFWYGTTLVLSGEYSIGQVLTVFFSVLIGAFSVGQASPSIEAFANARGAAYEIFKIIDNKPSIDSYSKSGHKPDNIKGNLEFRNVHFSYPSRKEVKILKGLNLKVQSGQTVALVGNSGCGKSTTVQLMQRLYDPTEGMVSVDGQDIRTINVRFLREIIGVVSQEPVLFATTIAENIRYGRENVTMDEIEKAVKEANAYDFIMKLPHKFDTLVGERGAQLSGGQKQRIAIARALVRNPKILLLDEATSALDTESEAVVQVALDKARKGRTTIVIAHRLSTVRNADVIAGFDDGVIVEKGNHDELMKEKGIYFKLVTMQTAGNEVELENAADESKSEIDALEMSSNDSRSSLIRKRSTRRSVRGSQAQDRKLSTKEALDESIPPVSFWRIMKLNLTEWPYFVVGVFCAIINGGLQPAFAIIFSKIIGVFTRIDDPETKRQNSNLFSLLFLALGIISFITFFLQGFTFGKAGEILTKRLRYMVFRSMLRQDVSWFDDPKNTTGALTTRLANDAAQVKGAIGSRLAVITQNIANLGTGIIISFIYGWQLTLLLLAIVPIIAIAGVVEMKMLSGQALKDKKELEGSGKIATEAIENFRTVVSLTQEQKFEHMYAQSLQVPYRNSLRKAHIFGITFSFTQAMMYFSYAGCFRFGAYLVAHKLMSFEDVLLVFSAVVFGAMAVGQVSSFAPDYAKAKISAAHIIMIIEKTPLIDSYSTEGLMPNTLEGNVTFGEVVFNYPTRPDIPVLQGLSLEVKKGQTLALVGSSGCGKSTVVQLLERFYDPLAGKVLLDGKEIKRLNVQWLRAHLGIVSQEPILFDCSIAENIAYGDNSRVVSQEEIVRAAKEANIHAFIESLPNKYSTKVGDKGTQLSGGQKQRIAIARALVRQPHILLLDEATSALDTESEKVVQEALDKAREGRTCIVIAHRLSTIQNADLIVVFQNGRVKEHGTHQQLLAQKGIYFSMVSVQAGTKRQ

On to `CCN(CC)C(=O)c1ccc(-c2c3ccc(=[N+](C)C)cc-3[se]c3cc4c(cc23)C(C)(C)CCN4C)s1.[Cl-]` [15b, 9-(5-(Diethylcarbamoyl)thiophen-2-yl) Selenorhodamine], for which the “Quantum yield for the generation of singlet oxygen Φ(1O2)” value (“Quantum yield for the generation” below) in data set [1] is given as 0.50 ± 0.03. Besides, in data set [2], the “Phototoxicity (in words)” value is recorded as “some phototoxicity” and the “LD50/EC50 (laser, 1.0 J cm^–2)” value was found to be 22. Further, in data set [3], the “Fluorescence emission maximum λFL” value worked out at 636 nm and the “Quantum yield for fluorescence ΦFL” value is 0.009 ± 0.001. Moreover, the “Uptake relative to the corresponding thioamide derivative” value in data set [4] was 40–50%. Also, in data set [5], the “Synergy with Dox upon irradiation (in words)” value (“Synergy” below) is “No synergy; also recorded: do not show significant synergistic effects” and the “Phototoxicity (in words) in the absence of Dox” value (shortened to “Phototoxicity … of Dox”) is “no significant phototoxicity”. In [6], the “Absorption maximum λmax” value is reported as 609 nm and the “Molar extinction coefficient ε” value is on record as 7.18 × 10^4 M^–1 cm^–1.
Turning to `CCN(CC)C(=S)c1ccc(-c2c3ccc(=[N+](C)C)cc-3[se]c3cc4c(cc23)C(C)(C)CCN4C)s1.[Cl-]` [16b, 9-(5-(Diethylcarbamothioyl)thiophen-2-yl) Selenorhodamine], the “Quantum yield for the generation” value in data set [1] amounted to 0.54 ± 0.03. In addition, the “LD50/EC50 (laser, 1.0 J cm^–2)” value in data set [2] was > 55. In addition, in data set [3], the “Fluorescence emission maximum λFL” value was 635 nm and the “Quantum yield for fluorescence ΦFL” value was determined as 0.008 ± 0.001. In addition, in [4], the “Increase in uptake in the presence of VER” value is 1.3- to 2 fold and 2 fold. Moreover, in data set [5], the “Synergy” value is given as “synergistic effects”, the “Surviving fraction of the combination vs single treatments (in words)” value is “statistically significant decrease”, the Surviving fraction is ≤ 0.20 and the “Phototoxicity … of Dox” value was “some phototoxicity”. The “Dox-only concentration giving the same surviving fraction as the combination” value in data set [5] was found to be 0.5 µM. The “Fluence after which half of the dye chromophore is lost” value (shortened to “Fluence after which half”) in data set [7] (setting [14]) is given as ~230 J cm^–2. For the same compound, in [6], the “Absorption maximum λmax” value came out at 608 nm and the “Molar extinction coefficient ε” value was 9.78 × 10^4 M^–1 cm^–1.
Regarding `CN1CCC(C)(C)c2cc3c(-c4ccc(C(=O)N5CCCCC5)s4)c4ccc(=[N+](C)C)cc-4[se]c3cc21.[Cl-]` [17b, 9-(5-(Piperidylcarbamoyl)thiophen-2-yl) Selenorhodamine], in data set [8], the Papp A→B (commonly the apparent permeability from the apical to the basolateral side of a cell layer) at 1 h, 5 μM was 0.1 ± 0.01 ×10⁻⁶ cm/s; the Papp B→A (usually the apparent permeability from the basolateral to the apical side of a cell layer) at 1 h, 5 μM was 1.11 ± 0.02 ×10⁻⁶ cm/s; the Papp (as a rule, a coefficient for how fast a substance crosses the barrier) at 1 h, 5 μM was ~0.6 ×10⁻⁶ cm/s. In [9], the Papp A→B at 1 h, 5 μM came out at 0.09 ± 0.03 ×10⁻⁶ cm/s; the Papp B→A at 1 h, 5 μM came to 16.4 ± 0.4 ×10⁻⁶ cm/s; the efflux ratio (in general, the permeability from basolateral to apical divided by that in the opposite direction, in the common usage) at 1 h, 5 μM turned out to be 182. Also, in data set [1], the “Quantum yield for the generation” value worked out at 0.48 ± 0.03. Further, in data set [2], the “Phototoxicity (in words)” value was “little if any phototoxicity” and the “LD50/EC50 (laser, 1.0 J cm^–2)” value was 26. For the same compound, the EC50 (as a rule, the concentration giving half of the maximal effect) in data set [2] (Mus musculus, 48 h, read-out: EC50 (λmax ± 2 nm), 0.5 J cm^–2) is > 500 nM. Besides, in [3], the “Fluorescence emission maximum λFL” value is 634 nm and the “Quantum yield for fluorescence ΦFL” value came out at 0.009 ± 0.001. The “Uptake relative to the corresponding thioamide derivative” value in data set [4] is reported as 40–50%. Besides, in [5], the “Synergy” value was “No synergy; also recorded: do not show significant synergistic effects” and the “Phototoxicity … of Dox” value was “no significant phototoxicity”. Also, in data set [6], the “Absorption maximum λmax” value turned out to be 609 nm and the “Molar extinction coefficient ε” value is listed as 8.73 × 10^4 M^–1 cm^–1.
For the compound `CN1CCC(C)(C)c2cc3c(-c4ccc(C(=S)N5CCCCC5)s4)c4ccc(=[N+](C)C)cc-4[se]c3cc21.[Cl-]` [18b, 9-(5-(Piperidylcarbamothioyl)thiophen-2-yl) Selenorhodamine], in [8], the Papp A→B at 1 h, 5 μM came out at 0.17 ± 0.02 ×10⁻⁶ cm/s; the Papp B→A at 1 h, 5 μM turned out to be 0.18 ± 0.01 ×10⁻⁶ cm/s; the Papp at 1 h, 5 μM was ~0.2 ×10⁻⁶ cm/s. For the same compound, in [9], the Papp A→B at 1 h, 5 μM was determined as 0.19 ± 0.05 ×10⁻⁶ cm/s; the Papp B→A at 1 h, 5 μM was determined as 2.9 ± 0.3 ×10⁻⁶ cm/s; the efflux ratio at 1 h, 5 μM is 15. In addition, the “Quantum yield for the generation” value in data set [1] was determined as 0.44 ± 0.03. Besides, in data set [2], the “LD50/EC50 (laser, 1.0 J cm^–2)” value was > 55. Moreover, in [3], the “Fluorescence emission maximum λFL” value amounted to 634 nm and the “Quantum yield for fluorescence ΦFL” value was determined as 0.008 ± 0.001. The “Increase in uptake in the presence of VER” value in data set [4] is 1.3- to 2 fold and 2 fold. For the same compound, in data set [5], the “Synergy” value is on record as “synergistic effects”, the “Surviving fraction of the combination vs single treatments (in words)” value is listed as “statistically significant decrease”, the Surviving fraction is on record as ≤ 0.20 and the “Phototoxicity … of Dox” value was “some phototoxicity”. The “Dox-only concentration giving the same surviving fraction as the combination” value in data set [5] worked out at 0.3 µM. Moreover, the “Fluence after which half” value in data set [7] (setting [14]) is ~230 J cm^–2. For the same compound, the “Fluence after which half” value in data set [7] (500–800 nm light at 50 mW cm^–2, 10% CH3OH in pH 7.4 buffer) was ~850 J cm^–2. In data set [6], the “Absorption maximum λmax” value came out at 608 nm and the “Molar extinction coefficient ε” value was 8.11 × 10^4 M^–1 cm^–1.
Consider `C[n+]1c(C=CC=C2N(Cc3ccc(CCl)cc3)c3cc(Cl)c(Cl)cc3N2Cc2ccc(CCl)cc2)oc2ccccc21.[Cl-]` [MTG, 2-[3-[5,6-dichloro-1,3-bis[[4-(chloromethyl)phenyl]methyl]-1,3-dihydro-2H-benzimidazol-2-ylidene]-1-propenyl]-3-methylbenzoxazolium chloride], for which the “Mean bright detail similarity score with MTR” value in data set [10] is reported as 2.0 ± 0.8.
Turning to `CC/N=c1\cc2oc3cc(NCC)c(C)cc3c(-c3ccccc3C(=O)OCC)c-2cc1C` [compound 3, rhodamine 6G], in data set [11], the “Quantum yield for fluorescence ΦFL (standard)” value is on record as 0.93.
As for `O[C@@H](COc1cccc2ncccc12)CN1CCN([C@@H]2c3ccccc3[C@@H]3[C@H](c4ccccc42)C3(Cl)Cl)CC1` [compound 24], the “P-gp inhibition (in words)” value in data set [12] is on record as “completely inhibits P-gp”.
Regarding tetramethylrosamine [1 (E = O)], in data set [13], the “Transport rate relative to rhodamine 123 (2) or rhodamine 6G (3)” value is given as 5- to 10 fold.
